One block for each compound: values may come before it. Activity calls are given as the source filed them. The rule behind the calls is not given here.
Columns and labels:
[1] = tested on: Mus musculus; assay: Antidiabetic activity in high fat diet-induced obese C57BL/6 type 2 diabetes mouse model assessed as reduction of glucose output from liver at 30 to 100 mg/kg, po administered QD for 4 weeks by intravenous glucose tolerance test; format: functional, organism-based; details: C57BL6
Outline: (§1)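 Male C57BL6 mice kept on high fat diet dosed orally once daily with vehicle (dH2O) or compound at 30 to 100 mg/kg. Intravenous glucose tolerance test then run; plasma glucose excursion and plasma insulin AUC (0-120 min) calculated; n = 8 mice/group, mean ± SEM, p < 0.05 vs vehicle.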

[2] = target: T1, Hexokinase-4 (Homo sapiens) (UniProt P35557); assay: Activation of His-tagged human recombinant liver glucokinase expressed in Escherichia coli BL21 (DE3) assessed as drug level required for half-maximal activation; format: single protein
T1 sequence (whole entry): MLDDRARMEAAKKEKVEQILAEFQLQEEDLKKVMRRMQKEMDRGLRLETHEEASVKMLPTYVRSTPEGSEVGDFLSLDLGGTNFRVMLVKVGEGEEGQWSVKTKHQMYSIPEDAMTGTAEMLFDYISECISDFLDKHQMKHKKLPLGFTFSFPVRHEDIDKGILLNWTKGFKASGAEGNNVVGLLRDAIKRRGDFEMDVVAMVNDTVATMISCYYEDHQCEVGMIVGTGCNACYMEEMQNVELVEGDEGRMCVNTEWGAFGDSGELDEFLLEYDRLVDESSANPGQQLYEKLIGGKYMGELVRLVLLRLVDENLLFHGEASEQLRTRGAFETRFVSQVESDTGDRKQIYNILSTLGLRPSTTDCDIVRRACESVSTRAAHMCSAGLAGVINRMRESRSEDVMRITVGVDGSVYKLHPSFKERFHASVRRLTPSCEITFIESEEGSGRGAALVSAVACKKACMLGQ
Outline: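 Recombinant human liver GK (aa 17-466), His-tagged, expressed in E. coli BL21 Star (DE3), nickel affinity purified, tag cleaved (GPGSM left), then anion exchange and gel filtration to >95%.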

[3] = tested on: Mus musculus; assay: Antidiabetic activity in high fat diet-induced obese C57BL/6 type 2 diabetes mouse model assessed as increase in plasma insulin AUC at 100 mg/kg, po administered QD for 4 weeks by intravenous glucose tolerance test; format: functional, organism-based; parameters: dose 100 mg/kg; details: C57BL6; outline: as §1
[4] = tested on: Mus musculus; assay: Antidiabetic activity in high fat diet-induced obese C57BL/6 type 2 diabetes mouse model assessed as increase in plasma insulin AUC at 30 mg/kg, po administered QD for 4 weeks by intravenous glucose tolerance test; format: functional, organism-based; parameters: dose 30 mg/kg; details: C57BL6; outline: as §1
[5] = tested on: Mus musculus; assay: Antidiabetic activity in high fat diet-induced obese C57BL/6 type 2 diabetes mouse model assessed as improvement of glucose uptake at 30 to 100 mg/kg, po administered QD for 4 weeks by intravenous glucose tolerance test; format: functional, organism-based; details: C57BL6; outline: as §1
[6] = AUC (0 to 24 hrs) in C57BL/6 mouse liver at 60 mg/kg; format: ADME, organism-based, C57BL6; parameters: time < 24 hr, dose 60 mg/kg
Outline: (§2)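 Normal male-unspecified C57BL6 mice given a single 60 mg/kg dose; plasma, liver, pancreas and muscle sampled over 0-24 h, 3 animals with samples pooled for analysis; Cmax (μM) and AUC0-24h (μM*h) of parent drug reported.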

[7] = Cmax in C57BL/6 mouse plasma at 60 mg/kg; format: ADME, organism-based, C57BL6; parameters: dose 60 mg/kg; outline: as §2
[8] = Cmax in C57BL/6 mouse pancreas at 60 mg/kg; format: ADME, organism-based, C57BL6; parameters: dose 60 mg/kg; outline: as §2
[9] = AUC (0 to 24 hrs) in C57BL/6 mouse pancreas at 60 mg/kg; format: ADME, organism-based, C57BL6; parameters: time < 24 hr, dose 60 mg/kg; outline: as §2
[10] = AUC (0 to 24 hrs) in C57BL/6 mouse plasma at 60 mg/kg; format: ADME, organism-based, C57BL6; parameters: time < 24 hr, dose 60 mg/kg; outline: as §2
[11] = Cmax in C57BL/6 mouse muscle at 60 mg/kg; format: ADME, organism-based, C57BL6, Muscle tissue; parameters: dose 60 mg/kg; outline: as §2
[12] = tested on: Mus musculus; assay: Antidiabetic activity in high fat diet-induced obese C57BL/6 type 2 diabetes mouse model assessed as improvement of insulin sensitivity at 30 to 100 mg/kg, po administered QD for 4 weeks by intravenous glucose tolerance test; format: functional, organism-based; details: C57BL6; outline: as §1
[13] = Cmax in C57BL/6 mouse liver at 60 mg/kg; format: ADME, organism-based, C57BL6; parameters: dose 60 mg/kg; outline: as §2
[14] = AUC (0 to 24 hrs) in C57BL/6 mouse muscle at 60 mg/kg; format: ADME, organism-based, C57BL6, Muscle tissue; parameters: time < 24 hr, dose 60 mg/kg; outline: as §2
[15] = tested on: Mus musculus; assay: Antidiabetic activity in po dosed high fat diet-induced obese C57BL/6 type 2 diabetes mouse model assessed as decrease in glucose excursion administered QD for 4 weeks by intravenous glucose tolerance test; format: functional, organism-based; details: C57BL6; outline: as §1
[16] = Aqueous solubility in water by HPLC analysis; format: physicochemical
[17] = target: T2, Hexokinase-4 (Rattus norvegicus) (UniProt P17712); assay: Activation of glucokinase-mediated of glucose phosphorylation in Sprague-Dawley rat hepatocytes assessed as release of [3H]H2O from [2-3H]glucose at 30 uM after 3 hrs; format: cell-based; details: Hepatocyte
T2 sequence (whole entry): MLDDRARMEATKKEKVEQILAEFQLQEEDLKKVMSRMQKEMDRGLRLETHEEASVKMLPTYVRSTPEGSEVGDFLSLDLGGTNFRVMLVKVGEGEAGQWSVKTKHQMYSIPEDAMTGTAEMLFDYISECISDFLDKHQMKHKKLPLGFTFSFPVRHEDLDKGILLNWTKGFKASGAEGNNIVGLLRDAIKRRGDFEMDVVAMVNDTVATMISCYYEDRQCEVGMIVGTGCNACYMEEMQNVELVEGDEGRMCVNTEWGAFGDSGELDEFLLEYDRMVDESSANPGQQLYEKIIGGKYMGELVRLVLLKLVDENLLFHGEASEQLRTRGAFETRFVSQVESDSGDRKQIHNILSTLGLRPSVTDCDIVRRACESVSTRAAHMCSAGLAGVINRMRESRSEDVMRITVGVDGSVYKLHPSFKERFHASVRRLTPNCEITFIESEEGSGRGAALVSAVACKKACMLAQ
Outline: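 Hepatocytes from overnight-fasted male Sprague-Dawley rats by collagenase perfusion, cultured 16-20 h at 37 °C, 5% CO2 in serum-free DMEM with 5 mM glucose plus dexamethasone. Preincubated 3 h at 37 °C in serum-free DMEM, 5 mM glucose, with DMSO or 30 μM compound, then 30 min with [2-3H]glucose. Medium collected into 0.1 M HCl; detritiated glucose (nmol/h per 10^6 cells) as % increase over vehicle; quadruplicate, mean ± SEM, Student's t test.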

[18] = Metabolic stability in human liver microsomes assessed as half life; format: ADME, Microsome
Outline: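 Compound incubated at 1 μM with human liver microsomes plus selected cofactors (NADPH, UDPGA); clearance followed at 4 time points as % test compound remaining, giving half-life.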

[19] = tested on: Mus musculus; assay: Reduction in glucose excursion in C57BL/6 mouse at 50 mg/kg, po in microemulsion administered 30 mins before glucose challenge measured at 4 hrs postdose by oral glucose tolerance test; format: functional, organism-based; parameters: dose 50 mg/kg; details: C57BL6
Outline: (§3)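 C57BL6 mice grouped by matched 0-h plasma glucose; compound given by oral gavage (5 mL/kg) at 50 mg/kg (or 72 mg/kg) in microemulsion (Cremophor RH40, corn oil-monodiglyceride, propylene glycol, ethanol; diluted 2:3 with water) or in water; oral glucose 1 g/kg 30 min later. Blood sampled at 0.5, 1, 2 and 4 h post-dosing for glucose (meter) and insulin; % reduction from control.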

[20] = Permeability at 5 to 10 uM at pH 4, 6.8 and 8 by PAMPA; details: pH 4, 6.8, 8, 10 µM
[21] = Aqueous solubility by HPLC analysis; format: physicochemical; details: buffer
[22] = tested on: Mus musculus; assay: Reduction in glucose excursion in C57BL/6 mouse at 50 mg/kg, po in microemulsion administered 30 mins before glucose challenge measured at 0.5 hrs postdose by oral glucose tolerance test; format: functional, C57BL6; parameters: scale not given: the % may be the effect or the level left; outline: as §3
[23] = Intrinsic solubility in neutral pH by HPLC analysis; format: physicochemical

half-life [18]: 23.1 min | Activity [2]: 897 nM | solubility [21]: < 2 µg/mL | logPm [20]: -4.4
SMILES: COc1ccc2nc(NC(=O)C(CC3CCCC3)c3ccc(S(N)(=O)=O)cc3)sc2n1 (configuration not stated)
Activity [22]: 22%

half-life [18]: 22.6 min | Activity [2]: 2810 nM | logPm [20]: -4.3 | solubility [23]: > 570 µg/mL
SMILES: COc1ccc2nc(NC(=O)C(CC3CCCC3)c3ccc(S(=O)(=O)NCCC(=O)O)cc3)sc2n1 (configuration not stated)
Activity [19]: inactive

solubility [16]: 26 µg/mL
SMILES: CCCC(=O)[N-]S(=O)(=O)c1ccc(C(CC2CCCC2)C(=O)Nc2nc3ccc(OC)nc3s2)cc1.[Na+] (configuration not stated)

The remaining lines, values behind:

SMILES: COc1ccc2nc(NC(=O)[C@H](CC3CCCC3)c3ccc(S(=O)(=O)N4CCN(C)CC4)cc3)sc2n1
Activity [1]: Active | Activity [2]: 23 nM | Activity [3]: inactive | Activity [4]: inactive | Activity [5]: Active | AUC(0-t) at 24 h [6]: 511 µM·h | Cmax [7]: 4.3 µM | Cmax [8]: 218 µM | AUC(0-t) at 24 h [9]: 3230 µM·h | AUC(0-t) at 24 h [10]: 52.4 µM·h | Cmax [11]: 34.6 µM | Activity [12]: Active | Cmax [13]: 44.5 µM | AUC(0-t) at 24 h [14]: 167 µM·h | Activity [15]: Dose-dependent effect

SMILES: CCC(=O)[N-]S(=O)(=O)c1ccc(C(CC2CCCC2)C(=O)Nc2nc3ccc(OC)nc3s2)cc1.[Na+] (configuration not stated)
solubility [16]: 11 µg/mL

SMILES: COc1ccc2nc(NC(=O)C(CC3CCCC3)c3ccc(S(=O)(=O)NCc4ccco4)cc3)sc2n1 (configuration not stated)
Activity [17]: 14% | half-life [18]: 290 min | Activity [2]: 892 nM | Activity [19]: inactive | logPm [20]: -4.9

— ChEMBL document CHEMBL1155225, “Investigation of functionally liver selective glucokinase activators for the treatment of type 2 diabetes” (J Med Chem, 2009)
